Data set [1] has as its target T1, Disintegrin and metalloproteinase domain-containing protein 17 (Homo sapiens, UniProt P78536). In words: Inhibition of human TACE by fluorescent spectroscopy.
Data set [2] has as its target T1, Disintegrin and metalloproteinase domain-containing protein 17. In words: Inhibition of human TNF-alpha by fluorescent spectroscopy. The class given is functional.
Data set [3] is filed under the species Mus musculus. In words: Inhibition of NO production in mouse Raw 264.7 cells assessed as No2- accumulation in the medium after 24 hrs. The class given is functional, cell-based. Put shortly:
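RAW264.7 cells cultured with inhibitors for 24 h. Supernatant mixed 1:1 with Griess reagent (1% sulfanilamide, 0.1% naphthylethylenediamine dihydrochloride, 2% phosphoric acid), 10 min at room temperature. Absorbance read at 540 nm against a NaNO2 standard curve.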

The nature of data set [4]: AUC (0 to infinity) in Sprague-Dawley rat at 5 mg/kg, iv. The class given is ADME, organism-based. On the set-up: time infinity, dose 5 mg/kg, route intravenous. Conditions: plasma; call rule not given here. In short, it runs like this:
(§1)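 Male SD rats (10 weeks old, 285–305 g), cannulated in the right jugular vein, dosed iv or po with compound in saline, N = 3 per route. Blood drawn through the cannula at set times over 24 h and spun for plasma. Acetonitrile protein precipitation with carbamazepine internal standard, LC/MS/MS in positive MRM mode, non-compartmental analysis.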

Data set [5] is described as follows: Clearance in Sprague-Dawley rat at 5 mg/kg, iv. The class given is ADME, organism-based. On the set-up: dose 5 mg/kg, route intravenous. To be noted: in vivo. Put shortly:
as §1

Data set [6] concerns Rattus norvegicus. The data set can be described thus: Antiinflammatory activity in Sprague-Dawley rat assessed as inhibition of carrageenan-induced paw edema at 30 mg/kg, ip administered 30 mins before carrageenan challenge measured at 12 hrs. Conditions: route intraperitoneal. On the set-up: scale not given: the % may be the effect or the level left. Type of data set: functional. Put shortly: (§2)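 SD rats (150 g, 5 weeks, SPF), five per group: vehicle, indomethacin 10 mg/kg (DMSO/Tween 80/H2O 1:4:95) as positive control, or compound at 30 or 100 mg/kg (ethanol/PEG 400-based vehicle), given ip. Ankle thickness measured by caliper; swelling expressed as % increase over pre-treatment thickness. Inhibition taken relative to vehicle at 6 h and later time point.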
A general note: Carrageenan injected into the paw causes an acute inflammation.

Data set [7] has as its system Rattus norvegicus. In words: Antiinflammatory activity in Sprague-Dawley rat assessed as inhibition of carrageenan-induced paw edema at 100 mg/kg, ip administered 30 mins before carrageenan challenge measured at 12 hrs. Type of data set: functional. On the set-up: scale not given: the % may be the effect or the level left. Conditions: route intraperitoneal. In short, it runs like this: as §2

Data set [8] can be described thus: Metabolic stability in human liver microsomes at 40 uM by LC/MS/MS. Type of data set: ADME, Microsome. In short, it runs like this:
(§3)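 Compound at 40 µM with human liver microsomes (1 mg/mL), preincubated 5 min at 37 °C, then started with NADPH (1 mM final). Aliquots taken at 0, 15, 45 and 80 min and quenched with ice-cold acetonitrile containing carbamazepine internal standard. Centrifuged, then LC/MS/MS for parent; half-life and microsomal clearance derived.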
(In general: Microsomes from liver hold many membrane-bound enzymes, among them those of drug oxidation.)

A short description of data set [9]: AUC (0 to infinity) in Sprague-Dawley rat at 30 mg/kg, po. The class given is ADME, organism-based. On the set-up: time infinity, dose 30 mg/kg, route oral. To be noted: plasma. Put shortly:
as §1

The test system of data set [10] is Rattus norvegicus. In words: Antiinflammatory activity in Sprague-Dawley rat assessed as inhibition of carrageenan-induced paw edema at 30 mg/kg, ip administered 30 mins before carrageenan challenge measured at 6 hrs. Type of data set: functional. On the set-up: scale not given: the % may be the effect or the level left. Conditions: route intraperitoneal. Put shortly: as §2

The nature of data set [11]: Mean residence time (infinity) in Sprague-Dawley rat at 5 mg/kg, iv. On the set-up: dose 5 mg/kg, route intravenous. Conditions: in vivo. Type of data set: ADME, organism-based. Put shortly: as §1
The target of data set [12] is Matrix metalloproteinase-9 (Homo sapiens, UniProt P14780). The data set can be described thus: Inhibition of human MMP9 in cell-free system by fluorescent spectroscopy. Put shortly:
(§4)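 Recombinant human MMP-3 or MMP-9 catalytic domain with fluorogenic quenched peptide Mca-Pro-Leu-Gly-Leu-Dpa-Ala-Arg-NH2. Cleavage followed as fluorescence increase (excitation 324, emission 420). Rate of emission change taken as enzyme activity; IC50 values are means of three experiments.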

The target of a further data set is Stromelysin-1 (Homo sapiens, UniProt P08254). The data set can be described thus: Inhibition of human MMP3 in cell-free system by fluorescent spectroscopy. In short, it runs like this:
as §4

A short description of data set [13]: Half life in Sprague-Dawley rat at 30 mg/kg, po. Type of data set: ADME, organism-based. On the set-up: dose 30 mg/kg, route oral. To be noted: in vivo. In short, it runs like this:
as §1

A further data set concerns the target T2, Interstitial collagenase (Homo sapiens, UniProt P03956).
T2 sequence (P03956 whole entry): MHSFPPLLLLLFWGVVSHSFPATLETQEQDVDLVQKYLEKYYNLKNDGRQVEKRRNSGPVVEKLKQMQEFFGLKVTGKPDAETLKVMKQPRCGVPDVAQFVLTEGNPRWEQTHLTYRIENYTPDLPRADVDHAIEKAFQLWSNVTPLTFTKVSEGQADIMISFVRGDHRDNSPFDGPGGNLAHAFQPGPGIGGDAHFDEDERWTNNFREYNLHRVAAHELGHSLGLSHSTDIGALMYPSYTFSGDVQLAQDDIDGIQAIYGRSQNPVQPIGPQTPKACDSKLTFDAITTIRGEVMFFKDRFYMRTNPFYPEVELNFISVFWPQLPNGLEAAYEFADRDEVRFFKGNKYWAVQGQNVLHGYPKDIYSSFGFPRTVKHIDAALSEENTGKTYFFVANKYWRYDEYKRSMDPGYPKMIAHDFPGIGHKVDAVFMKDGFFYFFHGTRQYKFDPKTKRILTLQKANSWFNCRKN
In words: Inhibition of human MMP1 in cell-free system by fluorescent spectroscopy.

Data set [14] is described as follows: Cmax in Sprague-Dawley rat at 30 mg/kg, po. The class given is ADME, organism-based. On the set-up: dose 30 mg/kg, route oral. To be noted: in vivo. Put shortly: as §1
The nature of data set [15]: Oral bioavailability in Sprague-Dawley rat at 30 mg/kg, po. Type of data set: ADME, organism-based. To be noted: in vivo. Put shortly: as §1
A short description of data set [16]: Half life in human liver microsomes at 40 uM by LC/MS/MS. The class given is ADME, Microsome. Put shortly: as §3
The test system of data set [17] is Rattus norvegicus. In words: Antiinflammatory activity in Sprague-Dawley rat assessed as inhibition of carrageenan-induced paw edema at 100 mg/kg, ip administered 30 mins before carrageenan challenge measured at 6 hrs. Type of data set: functional. On the set-up: scale not given: the % may be the effect or the level left. To be noted: route intraperitoneal. In short, it runs like this:
as §2

Data set [18] can be described thus: Tmax in Sprague-Dawley rat at 30 mg/kg, po. The class given is ADME, organism-based. On the set-up: dose 30 mg/kg, route oral. To be noted: in vivo. In short, it runs like this:
as §1

Data set [19] can be described thus: Half life in Sprague-Dawley rat at 5 mg/kg, iv. On the set-up: dose 5 mg/kg, route intravenous. Type of data set: ADME, organism-based. Conditions: in vivo. In short, it runs like this: as §1
Data set [20] relates to Mus musculus. In words: Inhibition of LPS-alpha induced TNF-alpha production in BALB/c mouse assessed as decreased plasma TNF level at 30 mg/kg, po administered post LPS challenge measured after 60 mins by ELISA. The class given is functional. To be noted: 1 h. Put shortly:
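BALB/c mice (7–9 weeks), four per group, fasted 24 h. LPS given ip; compound given orally at 30 mg/kg ([…]). Serum collected from the heart and TNF-α measured by ELISA; percent inhibition reported.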
(An ELISA detects its analyte on a solid surface through an enzyme-linked reagent.)

Data set [21] is described as follows: Volume of distribution at steady state in Sprague-Dawley rat at 5 mg/kg, iv. On the set-up: dose 5 mg/kg, route intravenous. Conditions: in vivo, read-out: Vdss. The class given is ADME, organism-based. In short, it runs like this:
as §1

Data set [22] can be described thus: Mean residence time (infinity) in Sprague-Dawley rat at 30 mg/kg, po. Type of data set: ADME, organism-based. On the set-up: dose 30 mg/kg, route oral. Conditions: in vivo. In short, it runs like this:
as §1

T1 sequence (P78536 whole entry, the tested form may be a part): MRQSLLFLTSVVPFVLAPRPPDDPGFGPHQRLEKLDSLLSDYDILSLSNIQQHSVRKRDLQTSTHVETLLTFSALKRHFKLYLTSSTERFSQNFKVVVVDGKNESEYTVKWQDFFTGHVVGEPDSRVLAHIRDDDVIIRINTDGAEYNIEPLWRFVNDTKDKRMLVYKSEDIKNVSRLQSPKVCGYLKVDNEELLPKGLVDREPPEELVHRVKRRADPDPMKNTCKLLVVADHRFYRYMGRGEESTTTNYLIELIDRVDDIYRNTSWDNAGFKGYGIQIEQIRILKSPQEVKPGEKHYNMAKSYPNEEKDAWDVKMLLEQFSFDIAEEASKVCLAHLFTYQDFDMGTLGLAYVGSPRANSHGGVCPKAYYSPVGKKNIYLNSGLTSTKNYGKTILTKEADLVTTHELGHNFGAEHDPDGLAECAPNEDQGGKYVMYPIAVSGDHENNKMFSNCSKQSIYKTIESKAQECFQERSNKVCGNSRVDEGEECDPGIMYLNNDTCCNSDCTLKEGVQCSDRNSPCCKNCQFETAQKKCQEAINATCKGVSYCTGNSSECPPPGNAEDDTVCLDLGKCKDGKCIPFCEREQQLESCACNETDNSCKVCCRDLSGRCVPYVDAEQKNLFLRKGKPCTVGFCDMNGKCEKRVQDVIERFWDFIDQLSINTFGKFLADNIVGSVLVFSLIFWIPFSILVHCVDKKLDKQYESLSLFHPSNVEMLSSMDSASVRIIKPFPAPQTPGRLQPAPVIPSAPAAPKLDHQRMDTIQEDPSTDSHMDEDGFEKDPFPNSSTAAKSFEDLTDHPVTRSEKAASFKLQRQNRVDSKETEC
Stromelysin-1, sequence (P08254 whole entry): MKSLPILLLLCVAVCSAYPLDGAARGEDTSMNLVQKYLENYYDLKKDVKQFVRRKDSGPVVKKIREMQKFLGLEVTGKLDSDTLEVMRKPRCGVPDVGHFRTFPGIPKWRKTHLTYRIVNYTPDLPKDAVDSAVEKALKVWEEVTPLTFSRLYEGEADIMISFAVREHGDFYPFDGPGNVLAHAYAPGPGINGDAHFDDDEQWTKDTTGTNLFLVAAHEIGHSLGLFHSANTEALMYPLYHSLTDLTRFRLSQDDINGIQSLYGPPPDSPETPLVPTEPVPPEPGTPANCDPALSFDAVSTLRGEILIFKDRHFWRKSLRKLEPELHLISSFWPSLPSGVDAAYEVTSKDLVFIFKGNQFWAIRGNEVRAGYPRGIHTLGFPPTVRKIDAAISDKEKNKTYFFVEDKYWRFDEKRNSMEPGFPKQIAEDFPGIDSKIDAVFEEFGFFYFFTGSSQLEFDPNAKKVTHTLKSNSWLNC
Matrix metalloproteinase-9, sequence (P14780 whole entry, the tested form may be a part): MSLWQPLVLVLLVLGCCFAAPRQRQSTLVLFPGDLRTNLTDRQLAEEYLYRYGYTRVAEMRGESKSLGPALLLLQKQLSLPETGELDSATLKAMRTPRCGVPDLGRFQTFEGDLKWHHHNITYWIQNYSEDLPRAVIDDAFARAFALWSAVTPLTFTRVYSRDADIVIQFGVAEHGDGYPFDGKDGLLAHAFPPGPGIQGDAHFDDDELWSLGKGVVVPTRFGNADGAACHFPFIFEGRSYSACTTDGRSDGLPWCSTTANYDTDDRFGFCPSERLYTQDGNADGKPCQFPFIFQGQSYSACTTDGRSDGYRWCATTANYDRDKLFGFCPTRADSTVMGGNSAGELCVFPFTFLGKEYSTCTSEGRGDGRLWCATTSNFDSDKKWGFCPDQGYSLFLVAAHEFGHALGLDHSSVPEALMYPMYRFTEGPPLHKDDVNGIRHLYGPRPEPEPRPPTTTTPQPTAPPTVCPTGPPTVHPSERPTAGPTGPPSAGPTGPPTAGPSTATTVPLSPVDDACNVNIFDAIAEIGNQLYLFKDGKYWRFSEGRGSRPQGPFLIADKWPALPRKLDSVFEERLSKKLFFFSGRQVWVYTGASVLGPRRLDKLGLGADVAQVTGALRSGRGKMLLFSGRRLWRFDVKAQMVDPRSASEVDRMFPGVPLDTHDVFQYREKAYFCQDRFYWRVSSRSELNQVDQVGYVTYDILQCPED

As to `Cc1ccc2oc(=O)c(CC(Cc3cccc(OCCN4CCCCC4)c3)C(=O)NO)cc2c1` (stereo not given), the values for the IC50 (in data set [1]; in data set [2]; in the data set listed under Mus musculus [3]) were 1.07 nM, 260 nM and “Not Active”, respectively.

As for `CCN(CC)CCOc1ccc(CCC(Cc2cc3cc(C)ccc3oc2=O)C(=O)NO)cc1` (stereo not given), the results for the IC50 (in [1]; in data set [2]; in the data set listed under Mus musculus [3]) were 0.53 nM, 140 nM and “Not Active”, respectively.

For `Cc1ccc2oc(=O)c(CC(CCCc3cccc(OCCN4CCCCC4)c3)C(=O)NO)cc2c1` (stereo not given), the IC50 in data set [1] was 0.27 nM; in data set [2], 230 nM; in the data set filed under Mus musculus [3], “Not Active”.

As to `Cc1ccc2oc(=O)c(CC(Cc3ccc(OCCN4CCCCC4)cc3)C(=O)NO)cc2c1` (stereo not given), the IC50 in [1] is 10.9 nM; in data set [2], 1500 nM; in the data set filed under Mus musculus [3], “Not Active”.

Take `Cc1ccc2oc(=O)c(CC(CCCCc3ccccc3)C(=O)NO)cc2c1` (stereo not given): the IC50 in data set [1] is 32.8 nM; in data set [2], more than 3000 nM; in the data set listed under Mus musculus [3], “Not Active”.

Take `CCN(CC)CCOc1ccc(CCC(Cc2cc3ccc(F)cc3oc2=O)C(=O)NO)cc1` (stereo not given): the IC50 in [1] was 0.46 nM; in [2], 70 nM; in the data set listed under Mus musculus [3] it was “Not Active”.

For `Cc1ccc2oc(=O)c(CC(CCc3ccc(OCCN4CCCCC4)cc3)C(=O)NO)cc2c1` (stereo not given), the values for the IC50 (in [1]; in data set [2]; in the data set filed under Mus musculus [3]) were 1.04 nM, 200 nM and “Not Active”, respectively.

For `Cc1ccc2oc(=O)c(CC(Cc3ccccc3)C(=O)NO)cc2c1` (stereo not given), the figures for the IC50 (in data set [1]; in [2]; in the data set filed under Mus musculus [3]) were 0.5 nM, 520 nM and “Not Active”, respectively.

For the compound `Cc1ccc2oc(=O)c(CC(CCc3ccc(OCCN(C)C)cc3)C(=O)NO)cc2c1` (stereo not given), the IC50 in data set [1] was 0.66 nM; in [2], 110 nM; in the data set listed under Mus musculus [3], “Not Active”.

As to `Cc1ccc2oc(=O)c(CC(CCc3cccc(OCCN4CCCCC4)c3)C(=O)NO)cc2c1` (stereo not given), the IC50 in data set [1] was 0.9 nM; in data set [2], 240 nM; in the data set listed under Mus musculus [3], “Not Active”.

As to `Cc1ccc2oc(=O)c(CC(CCc3ccc(O)cc3)C(=O)NO)cc2c1` (stereo not given), the results for the IC50 (in [1]; in [2]; in the data set listed under Mus musculus [3]) were 0.3 nM, 920 nM and “Not Active”, respectively.

Turning to `CCN(CC)CCOc1ccc(CCC(Cc2cc3ccc(C)cc3oc2=O)C(=O)NO)cc1` (stereo not given), the AUC(0-inf) in [4] is 1880 ng·h/mL; in data set [9] it was 4690 ng·h/mL. Further, the IC50 is 0.28 nM in data set [1]; 60 nM in data set [2]; 23 nM in [12]; 8.7 nM on Stromelysin-1; 557 nM at Interstitial collagenase; “Not Active” in the data set listed under Mus musculus [3]. In [5], the clearance was 44.3 mL/min/kg. Besides, the Activity with Rattus norvegicus [6] is 14%; in the data set on Rattus norvegicus [7], 35%; in the data set with Rattus norvegicus [10], 8%; in the data set with Rattus norvegicus [17], 20%. This compound also displayed a microsomal CLint at 40 µM in data set [8] of 9.5 µL/min/mg. Also, the figures for the MRT inf in data set [11] and in data set [22] were 1.14 h and 2.9 h, respectively. Also, the half-life in data set [13] was 3.19 h; in [19], 2.8 h. Besides, in data set [14], the Cmax is 1140 ng/mL. In [15], this compound returned a bioavailability of 41.6%. The compound also gave a half-life at 40 µM in data set [16] of 1.22 h. Besides, the Tmax in data set [18] stood at 2 h. In the data set with Mus musculus [20], the inhibition in vivo at 30 mg/kg was 74%. Also, the Vd in [21] came out at 3.04 L/kg.

With `Cc1ccc2oc(=O)c(CC(CCCc3ccc(OCCN4CCCCC4)cc3)C(=O)NO)cc2c1` (stereo not given), the IC50 in data set [1] was 1.07 nM; in [2], 320 nM; in the data set filed under Mus musculus [3], “Not Active”.

By IC50 is commonly meant the concentration needed to halve the response being measured. A word on the AUC(0-inf): it is total exposure, with the tail of the curve extrapolated. In general, clearance refers to the volume of plasma or blood freed of the substance per unit of time. For orientation: microsomal CLint means the capacity of the preparation to metabolise the compound, expressed as a volume cleared per time. By MRT inf is commonly meant the average time that molecules of a dose stay in the body. For orientation: half-life means how long it takes for the measured level to halve. What is called Cmax is the peak of the concentration-time curve. Broadly, the bioavailability is the share of a dose that reaches the circulation, judged against a reference dose that is usually intravenous. For orientation: Tmax means the time at which the peak concentration occurs. A word on the inhibition in vivo: it is the change of the read-out against control, counted positive when it falls.
